Data as given in ChEMBL document CHEMBL1806494, “Synthesis and biological evaluation of potential 5-HT(7) receptor PET radiotracers” (Eur J Med Chem, 2011).
The source made the active and inactive calls. The calls are words filed in the database; no cut-off is given here.

How the values were obtained:
[1] = target: T1, 5-hydroxytryptamine receptor 1A (Homo sapiens) (UniProt P08908); assay: Binding affinity to recombinant human 5HT1A receptor expressed in CHO cells by competitive binding assay; type: cell-based
T1 sequence (whole entry): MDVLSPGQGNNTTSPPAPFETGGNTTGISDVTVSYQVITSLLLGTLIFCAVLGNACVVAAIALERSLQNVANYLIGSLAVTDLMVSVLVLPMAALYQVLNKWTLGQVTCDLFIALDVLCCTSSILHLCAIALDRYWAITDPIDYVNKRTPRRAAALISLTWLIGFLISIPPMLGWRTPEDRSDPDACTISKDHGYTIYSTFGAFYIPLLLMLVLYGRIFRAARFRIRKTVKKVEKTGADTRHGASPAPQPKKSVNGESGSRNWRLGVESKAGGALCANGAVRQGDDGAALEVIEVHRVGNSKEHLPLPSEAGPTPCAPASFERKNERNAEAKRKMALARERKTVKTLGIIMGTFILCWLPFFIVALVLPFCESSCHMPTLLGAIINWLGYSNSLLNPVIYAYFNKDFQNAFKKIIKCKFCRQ
Method in brief: (§1)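 Cell-based functional assay on human recombinant receptors expressed in CHO cells. Test compound inhibition of the control specific agonist response was measured over a concentration range. Concentration-response curves were built from mean replicate values and fitted with the Hill equation by non-linear regression to give IC50, reported as KB.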

[2] = target: T2, 5-hydroxytryptamine receptor 7 (Homo sapiens, UniProt P34969); assay: Binding affinity to recombinant human 5HT7 receptor expressed in CHO cells by competitive binding assay; type: cell-based; method in brief: as §1
T2 sequence (P34969 whole entry): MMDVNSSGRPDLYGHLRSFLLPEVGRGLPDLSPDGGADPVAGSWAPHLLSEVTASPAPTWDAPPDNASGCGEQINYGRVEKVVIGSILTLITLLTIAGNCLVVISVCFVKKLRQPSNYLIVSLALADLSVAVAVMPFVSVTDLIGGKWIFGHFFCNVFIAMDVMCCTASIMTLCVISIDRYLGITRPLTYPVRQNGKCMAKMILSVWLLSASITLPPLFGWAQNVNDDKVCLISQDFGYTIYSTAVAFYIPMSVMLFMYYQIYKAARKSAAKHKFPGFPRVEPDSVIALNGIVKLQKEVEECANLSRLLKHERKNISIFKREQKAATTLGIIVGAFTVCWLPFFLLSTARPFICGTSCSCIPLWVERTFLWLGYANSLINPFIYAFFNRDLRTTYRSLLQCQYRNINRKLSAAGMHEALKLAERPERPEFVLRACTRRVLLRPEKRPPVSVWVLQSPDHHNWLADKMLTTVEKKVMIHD

[3] = target: 5-hydroxytryptamine receptor 6 (Homo sapiens) (UniProt P50406); assay: Binding affinity to recombinant human 5HT6 receptor expressed in CHO cells by competitive binding assay; type: cell-based; method in brief: as §1
Chain of 5-hydroxytryptamine receptor 6 (Homo sapiens) (P50406 whole entry): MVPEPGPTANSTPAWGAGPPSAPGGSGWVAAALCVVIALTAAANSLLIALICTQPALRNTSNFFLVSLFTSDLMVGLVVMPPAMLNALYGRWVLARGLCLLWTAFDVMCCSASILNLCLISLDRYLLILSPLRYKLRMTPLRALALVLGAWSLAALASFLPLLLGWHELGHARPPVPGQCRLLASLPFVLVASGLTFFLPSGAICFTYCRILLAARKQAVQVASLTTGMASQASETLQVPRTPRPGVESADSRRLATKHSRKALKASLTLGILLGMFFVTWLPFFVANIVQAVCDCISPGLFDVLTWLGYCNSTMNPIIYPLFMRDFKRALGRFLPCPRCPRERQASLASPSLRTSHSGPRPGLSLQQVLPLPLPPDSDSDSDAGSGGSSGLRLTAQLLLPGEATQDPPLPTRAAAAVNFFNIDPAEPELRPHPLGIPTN

[4] = target: 5-hydroxytryptamine receptor 7 (Rattus norvegicus) (UniProt P32305); assay: Binding affinity to 5HT7 receptor in Sprague-Dawley rat hippocampus at 1 uCi/ml after 20 mins by semi-quantitative autoradiography in presence of 10 to 100 nM of 5HT7 receptor antagonist SB269970; type: tissue-based; details: tested as the 18F-labelled form
Chain of 5-hydroxytryptamine receptor 7 (Rattus norvegicus) (P32305 whole entry): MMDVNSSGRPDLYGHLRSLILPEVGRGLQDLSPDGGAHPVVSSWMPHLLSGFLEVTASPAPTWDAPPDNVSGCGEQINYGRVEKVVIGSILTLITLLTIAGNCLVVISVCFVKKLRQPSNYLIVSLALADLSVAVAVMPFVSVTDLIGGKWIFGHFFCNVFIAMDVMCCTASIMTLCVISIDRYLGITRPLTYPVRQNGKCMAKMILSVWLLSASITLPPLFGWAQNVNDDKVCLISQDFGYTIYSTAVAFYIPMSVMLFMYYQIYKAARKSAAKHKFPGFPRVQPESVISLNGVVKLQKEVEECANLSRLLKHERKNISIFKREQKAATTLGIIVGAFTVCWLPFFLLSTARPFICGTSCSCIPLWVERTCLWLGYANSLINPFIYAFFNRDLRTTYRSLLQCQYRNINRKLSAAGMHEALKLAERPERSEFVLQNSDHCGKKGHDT
Method in brief: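 Coronal rat brain sections (30 µm, cut through hippocampus and cerebellum, stored at -80 °C) brought to ambient temperature, incubated 20 min in Tris phosphate-buffered saline (138 mM NaCl, 2.7 mM KCl, pH 7.6) with 37 kBq/ml [18F]radiotracer, alone or with SB269970 (10 nM, 100 nM or 1 µM). Rinsed 90 s in cold buffer (4 °C), then 90 s in cold water, dried, and exposed to a phosphor imaging plate for 60 min. Hippocampal binding read semi-quantitatively, in triplicate.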

[5] = target: T2, 5-hydroxytryptamine receptor 7; assay: Binding affinity to 5HT7 receptor

Row | Kb [1] | Kb [2] | Kb [3] | Activity [4] | Ki [5] | Structure (SMILES)
1 | > 10 µM | 8.4 nM | > 10 µM | inactive |  | CC1CCN(CC[C@H]2CCCN2S(=O)(=O)c2ccccc2F)CC1
2 |  |  |  |  | 9.7 nM | [11CH3]N1C(=O)C2(CCCCN3CCc4sccc4C3)CCCc3cccc1c32 (configuration not stated)
3 | > 10 µM | 4.8 nM | > 10 µM | Active |  | COc1ccccc1N1CCN(CC[C@H]2CCCN2S(=O)(=O)c2ccc(F)cc2)CC1
4 | > 10 µM | 1.6 nM | > 10 µM | Active |  | COc1ccccc1N1CCN(CC[C@H]2CCCN2S(=O)(=O)c2ccccc2F)CC1
5 | > 10 µM | 14 nM | > 10 µM | inactive |  | CC1CCN(CC[C@H]2CCCN2S(=O)(=O)c2ccc(F)cc2)CC1
